Assay results published in ChEMBL document CHEMBL1641479, “2-Substituted (S)-2-(3,3-dimethyl-1-oxo-10,10a-dihydroimidazo[1,5-b]isoquinolin-2(1H,3H,5H)-yl)acetic acids: Conformational prediction, synthesis, anti-thrombotic and vasodilative evaluation” (Bioorg Med Chem, 2011).
“And” between values parts separate entries of the source, which are not always exact repeats. Identical values can stand only once.

Tests used:
Rattus norvegicus [1] = test: Antithrombotic activity in Wistar rat assessed as thrombus weight at 167 umol/kg, iv (reference value: 25.99 +/- 2.41 mg); assay type: functional
Rattus norvegicus [2] = test: Antithrombotic activity in Wistar rat assessed as thrombus weight at 167 umol/kg, iv (reference value: 28.54 +/- 2.62 mg); assay type: functional
Rattus norvegicus [3] = test: Antithrombotic activity in Wistar rat assessed as thrombus weight at 167 umol/kg, iv (reference value: 24.09 +/- 2.33 mg); assay type: functional
Rattus norvegicus [4] = test: Antithrombotic activity in Wistar rat assessed as thrombus weight at 15 umol/kg, iv (reference value: 28.54 +/- 2.62 mg); assay type: functional
[5] = Antiplatelet activity against pig platelet assessed as inhibition of PAF-induced platelet aggregation by spectrophotometry; assay type: functional, cell-based; conditions: Sus scrofa
Procedure, shortened: (§1)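 Pig blood (six pigs) spun 1000 rpm 10 min for PRP, then 1500 rpm 10 min for PPP; PRP adjusted to 2×10^8 platelets/mL with autologous PPP. Compound (final 100 µM to 1 nM, diluted in NS from DMSO/NS stock) or NS added, then inducer at final PAF 0.1 µM, ADP 10 µM, AA 350 µM or thrombin 0.1 U/mL.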

[6] = Antiplatelet activity against pig platelet assessed as inhibition of thrombin-induced platelet aggregation by spectrophotometry; assay type: functional, cell-based; conditions: Sus scrofa; procedure, shortened: as §1
[7] = Antiplatelet activity against pig platelet assessed as inhibition of arachidonic acid-induced platelet aggregation by spectrophotometry; assay type: functional, cell-based; conditions: Sus scrofa; procedure, shortened: as §1
Rattus norvegicus [8] = test: Antithrombotic activity in Wistar rat assessed as thrombus weight at 10 nmol/kg, iv (reference value: 24.09 +/- 2.33 mg); assay type: functional
[9] = Antiplatelet activity against pig platelet assessed as inhibition of ADP-induced platelet aggregation by spectrophotometry; assay type: functional, cell-based; conditions: Sus scrofa; procedure, shortened: as §1
Aorta = test: Inhibition of noradrenaline-induced contraction in Wistar rat thoracic aortic ring assessed as vasorelaxant activity at 300 uM treated after noradrenaline challenge; assay type: functional; design: scale not given: the % may be the effect or the level left
Procedure, shortened: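 Male Wistar rats, 250–300 g, were decapitated and aortic strips were mounted in 37 °C Krebs solution (pH 7.4) gassed with 95% O2/5% CO2, connected to a tension transducer. Strips were contracted with 59 µM noradrenaline, washed, stabilised 30 min, then re-contracted with 59 µM noradrenaline. At peak contraction, compound in ethanol or ethanol alone was added and relaxation was recorded.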

Rattus norvegicus [10] = test: Antithrombotic activity in iv dosed Wistar rat assessed as decrease in thrombus weight; assay type: functional, organism-based
Rattus norvegicus [11] = test: Antithrombotic activity in Wistar rat assessed as thrombus weight at 1 nmol/kg, iv (reference value: 22.09 +/- 3.33 mg); assay type: functional
Rattus norvegicus [12] = test: Antithrombotic activity in Wistar rat assessed as thrombus weight at 100 nmol/kg, iv (reference value: 22.09 +/- 3.33 mg); assay type: functional
[13] = Antiplatelet activity against pig platelet assessed as inhibition of thrombin-induced platelet aggregation at 10 uM by spectrophotometry; assay type: functional; conditions: Sus scrofa; procedure, shortened: as §1
[14] = Antiplatelet activity against pig platelet assessed as inhibition of arachidonic acid-induced platelet aggregation at 10 uM by spectrophotometry; assay type: functional; conditions: Sus scrofa; procedure, shortened: as §1
[15] = Antiplatelet activity against pig platelet assessed as inhibition of ADP-induced platelet aggregation at 10 uM by spectrophotometry; assay type: functional; conditions: Sus scrofa; procedure, shortened: as §1
Rattus norvegicus [16] = test: Antithrombotic activity in Wistar rat assessed as thrombus weight at 15 umol/kg, iv (reference value: 24.09 +/- 2.33 mg); assay type: functional
Rattus norvegicus [17] = test: Antithrombotic activity in Wistar rat assessed as thrombus weight at 15 umol/kg, iv (reference value: 25.99 +/- 2.41 mg); assay type: functional
[18] = Antiplatelet activity against pig platelet assessed as inhibition of PAF-induced platelet aggregation at 10 uM by spectrophotometry; assay type: functional; conditions: Sus scrofa; procedure, shortened: as §1

Compound | IC50 [5] | IC50 [6] | IC50 [7] | Activity (Rattus norvegicus [8]) | IC50 [9] | Activity (Aorta) | further results
CC(=O)Oc1ccccc1C(=O)O [ASPIRIN] | – | – | – | – | – | – | Activity (Rattus norvegicus [1]): 15.01 mg; Activity (Rattus norvegicus [2]): 13.22 mg; Activity (Rattus norvegicus [3]): 13.22 mg; Activity (Rattus norvegicus [4]): 27.6 mg
CC(O)[C@@H](C(=O)O)N1C(=O)[C@@H]2Cc3ccccc3CN2C1(C)C (stereo partly specified) | 600 nM | 698 nM | 335 nM | 16.04 mg | 207 nM | 9.98% | –
CC(C)C[C@@H](C(=O)O)N1C(=O)[C@@H]2Cc3ccccc3CN2C1(C)C | 515 nM | 599 nM | 287 nM | 12.99 mg and 13.79 mg | 171 nM | 30.14% | inhibition (Rattus norvegicus [10]): Dose-dependent effect; Activity (Rattus norvegicus [11]): 20.67 mg; Activity (Rattus norvegicus [12]): 10.02 mg
CC1(C)N(CC(=O)O)C(=O)[C@@H]2Cc3ccccc3CN21 | 519 nM | 604 nM | 290 nM | 14.39 mg and 13.89 mg | 173 nM | 21.11% | –
CCC(C)[C@@H](C(=O)O)N1C(=O)[C@@H]2Cc3ccccc3CN2C1(C)C (stereo partly specified) | 486 nM | 565 nM | 271 nM | 12.99 mg | 158 nM | 34.29% | –
CC1(C)N2Cc3ccccc3C[C@H]2C(=O)N1[C@@H](Cc1ccc(O)cc1)C(=O)O | 752 nM | 875 nM | 420 nM | 20.1 mg | 273 nM | 1.59% | –
O=C(O)[C@@H]1Cc2ccccc2CN1 | 944 nM | 980 nM | 481 nM | – | 542 nM | – | inhibition at 10 µM [13]: 14.5%; inhibition at 10 µM [14]: 10.4%; inhibition at 10 µM [15]: 10.7%; Activity (Rattus norvegicus [16]): 22.01 mg; Activity (Rattus norvegicus [17]): 22.22 mg; inhibition at 10 µM [18]: 13.5%
CC1(C)N2Cc3ccccc3C[C@H]2C(=O)N1[C@@H](CC(N)=O)C(=O)O | 777 nM | 903 nM | 433 nM | 20.75 mg | 283 nM | 3.89% | –
CC1(C)N2Cc3ccccc3C[C@H]2C(=O)N1[C@@H](CCC(=O)O)C(=O)O | 695 nM | 808 nM | 388 nM | 18.57 mg | 248 nM | 4.33% | –
CSCC[C@@H](C(=O)O)N1C(=O)[C@@H]2Cc3ccccc3CN2C1(C)C | 499 nM | 852 nM | 408 nM | 19.56 mg | 264 nM | 5.58% | –
CC1(C)N2Cc3ccccc3C[C@H]2C(=O)N1[C@@H](CS)C(=O)O | 535 nM | 622 nM | 299 nM | 14.36 mg | 180 nM | 16.57% | –
